Laboratory results from ChEMBL document CHEMBL3526095, “Characterization of the in vitro and in vivo metabolism and disposition and cytochrome P450 inhibition/induction profile of saxagliptin in human” (Drug Metab Dispos, 2012).

Legend:
Hepatocyte [1] = test: Cytotoxicity against human hepatocytes assessed as change in morphological integrity up to 25 uM; format: cell-based
Hepatocyte [2] = test: Cytotoxicity against human hepatocytes up to 25 uM by lactate dehydrogenase assay; format: cell-based
Hepatocyte [3] = test: Induction of CYP3A4 mRNA expression in human hepatocytes assessed as testosterone 6beta-hydroxylation up to 25 uM by LC-MS/MS analysis; format: ADME, cell-based
In short: (§1)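 Primary hepatocytes from three donors treated once daily for 3 days: saxagliptin 0.2–25 µM, M2 0.2–100 µM, 0.1% DMSO as vehicle. Microsomal activity assayed by LC-MS/MS: phenacetin 100 µM with 0.02 mg/ml protein (CYP1A2), bupropion 250 µM with 0.02 mg/ml (CYP2B6), testosterone 200 µM with 0.01 mg/ml (CYP3A4). mRNA measured by TaqMan qPCR as 2^ΔCT relative to endogenous control and DMSO.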

[4] = Oral bioavailability in monkey; format: ADME, organism-based, Macaca mulatta; conditions: rhesus monkey, in vivo
[5] = Drug metabolism in human assessed as parent compound level in urine at 50 mg, po after up to 168 hrs by LC-MS/MS analysis; format: ADME, organism-based; conditions: in vivo
In short: (§2)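 Single 50-mg oral solution dose of [14C]saxagliptin (91.5 µCi) given to healthy male subjects after a 10-h fast. Urine collected as 0–12 h and 12–24 h pools, then in 24-h intervals to 168 h. Saxagliptin and M2 measured by validated positive-ESI LC-MS/MS with MRM; urine standard curves 25–5000 ng/ml for saxagliptin and 50–10,000 ng/ml for M2.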

[6] = Drug metabolism in human assessed as parent compound level in feces at 50 mg, po after up to 168 hrs by LC-MS/MS analysis; format: ADME, organism-based; conditions: read-out: Drug metabolism
[7] = Drug metabolism in human liver microsomes assessed as compound turnover at 10 uM after 1 hr by LC-MS/MS analysis in presence of NADPH; format: ADME; conditions: read-out: Drug metabolism
In short: (§3)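 Pooled HLM at 1 mg/ml protein, incubated with 10 µM [14C]saxagliptin and 1 mM NADPH in 100 mM phosphate buffer pH 7.4 at 37°C for 60 min. Quenched with ice-cold acetonitrile; supernatant analysed by LC-MS/MS and off-line radioanalysis.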

Cytochrome P450 3A4 [8] = molecular target: T1, Cytochrome P450 3A4 (Homo sapiens, UniProt P08684); test: Drug metabolism assessed as human CYP3A4-mediated 5-hydroxy saxagliptin formation at 10 uM after 30 mins by LC-MS/MS analysis; format: ADME; conditions: recombinant enzyme, 0.5 h
Liver microsome [9] = test: Drug metabolism in human liver microsomes assessed as formation of 5-hydroxy saxagliptin Michaelis-Menten kinetic analysis; format: ADME
In short: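 M2 formation kinetics measured in triplicate at twelve saxagliptin concentrations from 1 to 800 µM. Enzyme source was pooled HLM (0.25 mg/ml, 30 min, 37°C) or expressed CYP3A4 or CYP3A5 (10 pmol/ml, 10 min). Incubations contained 1 mM NADPH and 2 mM MgCl2 in phosphate buffer pH 7.4.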

Cytochrome P450 1A2 [10] = molecular target: T2, Cytochrome P450 1A2 (Homo sapiens, UniProt P05177); test: Inhibition of CYP1A2 in human liver microsomes assessed as phenacetin O-deethylation after 3 mins by LC-MS/MS analysis in presence of NADPH; format: ADME
T2 sequence (P05177 whole entry): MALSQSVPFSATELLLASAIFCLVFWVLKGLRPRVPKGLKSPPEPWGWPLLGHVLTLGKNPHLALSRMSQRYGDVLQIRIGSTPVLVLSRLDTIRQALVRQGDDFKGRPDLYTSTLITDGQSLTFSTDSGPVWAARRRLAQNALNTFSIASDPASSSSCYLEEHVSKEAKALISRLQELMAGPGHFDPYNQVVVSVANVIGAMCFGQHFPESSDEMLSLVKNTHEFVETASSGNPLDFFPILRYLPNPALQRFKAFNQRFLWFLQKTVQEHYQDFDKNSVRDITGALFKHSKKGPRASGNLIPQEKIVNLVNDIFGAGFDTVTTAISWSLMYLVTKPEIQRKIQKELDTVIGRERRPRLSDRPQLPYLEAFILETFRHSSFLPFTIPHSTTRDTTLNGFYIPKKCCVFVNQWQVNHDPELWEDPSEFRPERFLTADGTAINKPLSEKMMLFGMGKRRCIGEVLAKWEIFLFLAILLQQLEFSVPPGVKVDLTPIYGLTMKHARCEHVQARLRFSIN

Cytochrome P450 3A4 [11] = molecular target: T1, Cytochrome P450 3A4; test: Inhibition of CYP3A4 in human liver microsomes assessed as midazolam 1'-hydroxylation after 3 mins by LC-MS/MS analysis; format: ADME
Cytochrome P450 1A2 [12] = molecular target: T2, Cytochrome P450 1A2; test: Inhibition of CYP1A2 in human liver microsomes assessed as phenacetin O-deethylation preincubated for 15 mins by LC-MS/MS analysis in presence of NADPH; format: ADME
Cytochrome P450 2A6 = molecular target: T3, Cytochrome P450 2A6 (Homo sapiens, UniProt P11509); test: Inhibition of CYP2A6 in human liver microsomes assessed as coumarin 7-hydroxylation preincubated for 15 mins by LC-MS/MS analysis in presence of NADPH; format: ADME
T3 sequence (P11509 whole entry): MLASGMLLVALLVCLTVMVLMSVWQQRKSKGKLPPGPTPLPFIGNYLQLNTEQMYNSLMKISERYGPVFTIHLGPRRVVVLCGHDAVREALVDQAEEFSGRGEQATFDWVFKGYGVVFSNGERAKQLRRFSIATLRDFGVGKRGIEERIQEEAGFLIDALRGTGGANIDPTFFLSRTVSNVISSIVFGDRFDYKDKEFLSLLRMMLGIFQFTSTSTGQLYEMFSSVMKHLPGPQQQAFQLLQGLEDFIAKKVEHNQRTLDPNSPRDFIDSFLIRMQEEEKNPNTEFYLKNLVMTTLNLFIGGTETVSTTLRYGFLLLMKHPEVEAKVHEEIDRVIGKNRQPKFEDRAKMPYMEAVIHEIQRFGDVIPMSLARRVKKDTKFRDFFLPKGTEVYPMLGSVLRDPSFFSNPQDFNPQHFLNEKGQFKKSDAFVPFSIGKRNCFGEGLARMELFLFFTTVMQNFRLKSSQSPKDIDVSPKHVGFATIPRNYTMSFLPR

Cytochrome P450 3A4 [13] = molecular target: T1, Cytochrome P450 3A4; test: Inhibition of CYP3A4 in human liver microsomes assessed as midazolam 1'-hydroxylation preincubated for 15 mins by LC-MS/MS analysis; format: ADME
Cytochrome P450 3A4 [14] = molecular target: T1, Cytochrome P450 3A4; test: Inhibition of CYP3A4 in human liver microsomes assessed as testosterone 6beta-hydroxylation preincubated for 15 mins by LC-MS/MS analysis in presence of NADPH; format: ADME
Hepatocyte [15] = test: Induction of CYP1A2 mRNA expression in human hepatocytes assessed as phenacetin O-deethylation up to 100 uM by LC-MS/MS analysis; format: ADME, cell-based; in short: as §1
[16] = Drug level in human urine treated with 50 mg, po of [14C]saxagliptin up to 168 hrs by LC-MS/MS analysis; format: ADME, organism-based; conditions: in vivo; in short: as §2
Liver microsome [17] = test: Drug level in human liver microsomes treated with 10 uM of [14C]saxagliptin after 1 hr by LC-MS/MS analysis in presence of NADPH; format: ADME; in short: as §3

T1 sequence (P08684 whole entry): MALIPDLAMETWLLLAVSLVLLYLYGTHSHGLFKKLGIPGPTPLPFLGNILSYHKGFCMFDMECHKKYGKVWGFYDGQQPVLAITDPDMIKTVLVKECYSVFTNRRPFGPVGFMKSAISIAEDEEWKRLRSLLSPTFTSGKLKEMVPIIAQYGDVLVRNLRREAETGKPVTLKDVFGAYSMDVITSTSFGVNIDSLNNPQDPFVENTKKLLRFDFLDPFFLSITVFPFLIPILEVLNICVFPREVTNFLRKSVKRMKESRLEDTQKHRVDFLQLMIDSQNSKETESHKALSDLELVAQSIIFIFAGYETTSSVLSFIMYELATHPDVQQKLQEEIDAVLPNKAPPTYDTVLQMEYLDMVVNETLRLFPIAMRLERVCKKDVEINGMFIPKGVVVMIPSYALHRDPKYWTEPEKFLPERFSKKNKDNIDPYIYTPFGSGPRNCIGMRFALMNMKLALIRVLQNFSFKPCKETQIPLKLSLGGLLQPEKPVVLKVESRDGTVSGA

Activity (Hepatocyte [3])	bioavailability [4] [%]	Drug metabolism [5]	dose excreted at 168 h [6] [%]	metabolised at 1 h, 10 µM [7] [%]	Drug metabolism (Cytochrome P450 3A4 [8])	Km (Liver microsome [9]) [µM]	Vmax (Liver microsome [9]) [pmol/min]	IC50 (Cytochrome P450 1A2 [10]) [µM]	IC50 (Cytochrome P450 3A4 [11]) [µM]	IC50 (Cytochrome P450 1A2 [12]) [µM]	IC50 (Cytochrome P450 2A6) [µM]	IC50 (Cytochrome P450 3A4 [13]) [µM]	IC50 (Cytochrome P450 3A4 [14]) [µM]	Activity (Hepatocyte [15])	Drug metabolism [16]	Drug metabolism (Liver microsome [17])	SMILES	Activity (Hepatocyte [1])	Activity (Hepatocyte [2])
Not Active	51	metabolite_detected	0.5	32	metabolite_detected	94.8	496										N#C[C@@H]1C[C@@H]2C[C@@H]2N1C(=O)[C@@H](N)C12CC3CC(CC(O)(C3)C1)C2 [SAXAGLIPTIN ANHYDROUS]	Non-toxic	Non-toxic
								> 200	> 200	> 200	> 200	> 200	> 200	Not Active	metabolite_detected	metabolite_detected	N#C[C@@H]1C[C@@H]2C[C@@H]2N1C(=O)[C@@H](N)C12CC3CC(O)(CC(O)(C3)C1)C2		
